pIC50: −log10 of the molar value. Values belong to the compound of their own block, whether it stands above or below them.
Experiments:
[1] = target: T1, Epidermal growth factor receptor (Homo sapiens, UniProt P00533); conditions: 10 uM
[2] = target: T1, Epidermal growth factor receptor; conditions: 5 uM
[3] = target: T1, Epidermal growth factor receptor; experiment: In vitro inhibition of intrinsic tyrosine protein kinase activity of the Epidermal growth factor receptor using […]
In short: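 Enzyme source was ER 22 membranes purified on 32% sucrose. Reaction buffer: 20 mM Hepes pH 7.4, 1 mM MnCl2, 0.1 mg/mL BSA, 100 ng/mL EGF. Receptor was preincubated with EGF for 10 min at room temperature, then inhibitor was added. It was stopped with TCA; supernatant was spotted on phosphocellulose paper, washed in phosphoric acid and counted by scintillation.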

[4] = target: T1, Epidermal growth factor receptor; conditions: 10 uM; remark: listed apart in the source
[5] = target: T1, Epidermal growth factor receptor; conditions: 10 uM; remark: listed apart in the source
[6] = target: T1, Epidermal growth factor receptor; conditions: 10 uM; remark: listed apart in the source
[7] = target: T1, Epidermal growth factor receptor; conditions: 1.25 uM
[8] = target: T1, Epidermal growth factor receptor; conditions: 5 uM; remark: listed apart in the source
[9] = target: T1, Epidermal growth factor receptor; experiment: Inhibition of Epidermal growth factor receptor activity against […] at 10 uM

T1 sequence (P00533 whole entry): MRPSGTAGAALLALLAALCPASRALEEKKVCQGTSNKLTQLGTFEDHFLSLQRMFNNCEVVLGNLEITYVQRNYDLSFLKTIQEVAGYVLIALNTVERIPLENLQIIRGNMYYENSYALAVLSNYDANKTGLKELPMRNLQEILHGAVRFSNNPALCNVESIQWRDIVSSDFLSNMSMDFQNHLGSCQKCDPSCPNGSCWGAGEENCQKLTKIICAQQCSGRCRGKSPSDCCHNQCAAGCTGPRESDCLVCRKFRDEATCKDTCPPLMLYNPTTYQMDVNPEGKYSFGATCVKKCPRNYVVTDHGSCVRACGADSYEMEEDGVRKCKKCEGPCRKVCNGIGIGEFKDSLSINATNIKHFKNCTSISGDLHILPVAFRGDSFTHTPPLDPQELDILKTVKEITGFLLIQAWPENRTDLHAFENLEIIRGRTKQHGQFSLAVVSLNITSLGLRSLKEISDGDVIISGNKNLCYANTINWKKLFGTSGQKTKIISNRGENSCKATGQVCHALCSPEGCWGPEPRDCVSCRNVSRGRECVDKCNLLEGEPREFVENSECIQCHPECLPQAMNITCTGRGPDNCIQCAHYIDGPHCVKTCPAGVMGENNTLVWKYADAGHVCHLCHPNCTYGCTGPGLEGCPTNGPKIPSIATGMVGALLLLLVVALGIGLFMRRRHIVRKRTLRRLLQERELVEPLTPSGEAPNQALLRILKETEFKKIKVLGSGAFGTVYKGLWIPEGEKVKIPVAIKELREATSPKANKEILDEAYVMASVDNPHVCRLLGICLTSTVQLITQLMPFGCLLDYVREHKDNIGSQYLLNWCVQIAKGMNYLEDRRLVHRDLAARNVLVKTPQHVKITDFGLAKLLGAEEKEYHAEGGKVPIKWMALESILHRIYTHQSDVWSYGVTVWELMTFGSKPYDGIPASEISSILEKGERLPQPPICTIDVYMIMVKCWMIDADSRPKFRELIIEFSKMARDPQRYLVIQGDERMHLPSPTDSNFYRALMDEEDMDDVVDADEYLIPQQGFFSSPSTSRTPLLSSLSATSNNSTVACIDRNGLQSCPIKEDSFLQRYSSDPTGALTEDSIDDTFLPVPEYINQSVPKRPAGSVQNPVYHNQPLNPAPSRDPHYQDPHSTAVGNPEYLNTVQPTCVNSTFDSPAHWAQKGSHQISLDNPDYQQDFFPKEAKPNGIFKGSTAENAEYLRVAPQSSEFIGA

inhibition [1]: 3% | inhibition [2]: 27%
SMILES: CC(COC(=O)c1ccc(-c2ccc(-c3ccccc3)cc2O)cc1)CC(C)(C)C (stereo not drawn)

pIC50 [3]: < 5.00
SMILES: CC(C)(C)c1ccc(-c2ccc(C(=O)O)cc2)c(O)c1

pIC50 [3]: < 5.30
SMILES: O=C(NCc1ccccc1)c1ccc(-c2cccc(-c3ccccc3)c2O)cc1

pIC50 [3]: < 4.70
SMILES: COC(=O)c1ccc(-c2cccc(-c3ccccc3)c2O)cc1

inhibition [1]: 16%
SMILES: COCOc1c(-c2ccccc2)cccc1-c1ccc(C(=O)OCC(C)CC(C)(C)C)cc1 (stereo not drawn)

pIC50 [3]: < 4.70 | inhibition [2]: 10%
SMILES: COCOc1cc(-c2ccccc2)ccc1-c1ccc(C(=O)OCC(C)CC(C)(C)C)cc1 (stereo not drawn)

pIC50 [3]: < 6.00
SMILES: O=C(NCc1ccccc1)c1ccc(-c2ccc(-c3ccccc3)cc2O)cc1

pIC50 [3]: < 6.00
SMILES: COCOc1cc(-c2ccccc2)ccc1-c1ccc(C(=O)NCc2ccccc2)cc1

pIC50 [3]: < 4.30
SMILES: CC(C)(C)c1cc(O)cc(-c2ccc(C(=O)O)cc2)c1

inhibition [4]: 15%
SMILES: CC(COC(=O)c1ccc(-c2cc(O)cc(-c3ccccc3)c2)cc1)CC(C)(C)C (stereo not drawn)

inhibition [1]: 11%
SMILES: CC(COC(=O)c1ccc(-c2cccc(-c3ccccc3)c2O)cc1)CC(C)(C)C (stereo not drawn)

inhibition [4]: 5%
SMILES: O=C(NCc1ccccc1)c1ccc(-c2cc(O)cc(-c3ccccc3)c2)cc1

pIC50 [3]: < 5.00
SMILES: COC(=O)c1ccc(-c2cc(O)cc(C(C)(C)C)c2)cc1

pIC50 [3]: < 4.30
SMILES: COCOc1cc(C(C)(C)C)ccc1-c1ccc(C(=O)OCC(C)CC(C)(C)C)cc1 (stereo not drawn)

inhibition [4]: 9%
SMILES: O=C(O)c1ccc(-c2cc(O)cc(-c3ccccc3)c2)cc1

pIC50 [3]: < 5.30
SMILES: CC(C)(C)c1cc(O)cc(-c2ccc(C(=O)NCc3ccccc3)cc2)c1

inhibition [4]: 6%
SMILES: COC(=O)c1ccc(-c2ccc(C(C)(C)C)cc2O)cc1

inhibition [1]: 2%
SMILES: COCOc1cc(-c2ccccc2)ccc1-c1ccc(C(=O)OC)cc1

pIC50 [3]: < 5.00 | inhibition [5]: 21%
SMILES: CC(C)(C)c1cc(O)cc(-c2ccc(CO)cc2)c1

inhibition [6]: 57% | pIC50 [3]: < 5.30
SMILES: CC(C)(C)c1ccc(-c2ccc(C(=O)NCc3ccccc3)cc2)c(O)c1

inhibition [4]: 3% | inhibition [2]: 25%
SMILES: CC(COC(=O)c1ccc(-c2ccc(C(C)(C)C)cc2O)cc1)CC(C)(C)C (stereo not drawn)

pIC50 [3]: 4.85 | inhibition [7]: 41%
SMILES: COC(=O)c1ccc(-c2ccc(-c3ccccc3)cc2O)cc1

inhibition [4]: 10%
SMILES: CC(COC(=O)c1ccc(-c2cc(O)cc(C(C)(C)C)c2)cc1)CC(C)(C)C (stereo not drawn)

pIC50 [3]: < 5.30 | inhibition [8]: 47%
SMILES: COCOc1cc(C(C)(C)C)ccc1-c1ccc(C(=O)NCc2ccccc2)cc1

inhibition [1]: 8%
SMILES: COCOc1cc(-c2ccccc2)ccc1-c1ccc(C(=O)O)cc1

pIC50 [9]: < 5.00
SMILES: COCOc1cc(C(C)(C)C)ccc1-c1ccc(C(=O)OC)cc1

From ChEMBL document CHEMBL1128699, “Inhibition of the EGF-stimulated cellular proliferation of ER 22 cells by hydroxybiphenyl derivatives” (J Med Chem, 1995)
